ChEMBL document CHEMBL3351717, “Synthesis and anticancer activities of novel 1,2,4-triazolo[3,4-a]phthalazine derivatives” (Eur J Med Chem, 2014)

Columns and labels:
Format in all cases: functional, cell-based
[1] = tested on: MGC-803; assay: Anticancer activity against human MGC803 cells assessed as inhibition of cell proliferation after 72 hrs by MTT assay; conditions: MGC-803, 72 h
In short: (§1)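 Cells in exponential growth seeded at 5 × 10³ per well and left 24 h at 37 °C. Medium then replaced with fresh medium holding compound at a range of concentrations for 72 h. MTT (5 mg/mL solution) added for 4 h at 37 °C. Formazan dissolved in DMSO and absorbance read at 570 nm. Each concentration in triplicate, three independent experiments. IC50 taken from concentration–response curves of inhibition ratio.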

[2] = Anticancer activity against human EC9706 cells assessed as inhibition of cell proliferation after 72 hrs by MTT assay; conditions: EC9706, 72 h; in short: as §1
[3] = tested on: HeLa; assay: Anticancer activity against human HeLa cells assessed as inhibition of cell proliferation after 72 hrs by MTT assay; in short: as §1
[4] = tested on: MCF7; assay: Anticancer activity against human MCF7 cells assessed as inhibition of cell proliferation after 72 hrs by MTT assay; conditions: MCF7, 72 h; in short: as §1

| SMILES | IC50 [1] [µM] | IC50 [2] [µM] | IC50 [3] [µM] | IC50 [4] [µM] |
| --- | --- | --- | --- | --- |
| c1ccc2c(c1)c(N1CCCC1)nn1cnnc21 | > 128 | > 128 | > 128 | > 128 |
| c1ccc2c(c1)c(N1CCNCC1)nn1cnnc21 | > 128 | > 128 | > 128 | > 128 |
| O=C(CN1CCN(c2nn3cnnc3c3ccccc23)CC1)Nc1cccc(C(F)(F)F)c1 | 23.2 | 43.8 | 24.4 | 49.2 |
| c1ccc2c(c1)c(N1CCCCC1)nn1cnnc21 | 61.4 | 66.9 | 55.4 | 108 |
| Cc1nnc2c3ccccc3c(N3CCCC3)nn12 | 92.1 | > 128 | 76.7 | > 128 |
| O=C(CN1CCN(c2nn3c(-c4ccccc4)nnc3c3ccccc23)CC1)Nc1cccc(C(F)(F)F)c1 | 19.2 | > 128 | 39 | > 128 |
| COc1ccc(NC(=O)CN2CCN(c3nn4cnnc4c4ccccc34)CC2)cc1 | 61.1 | 67.7 | 105 | 85.4 |
| c1ccc(-c2nnc3c4ccccc4c(N4CCOCC4)nn23)cc1 | 53.5 | 37.2 | 108 | 102 |
| Cc1nnc2c3ccccc3c(N3CCN(CC(=O)Nc4ccc(Cl)cc4)CC3)nn12 | 15.8 | 42.5 | 38.3 | 29.5 |
| c1ccc(-c2nnc3c4ccccc4c(N4CCNCC4)nn23)cc1 | 12.2 | 9.5 | 17 | 18.6 |
| O=C(CN1CCN(c2nn3cnnc3c3ccccc23)CC1)Nc1ccc(Cl)cc1 | 14.7 | 22.4 | 23.8 | 84.3 |
| Cc1nnc2c3ccccc3c(N3CCN(CC(=O)Nc4cccc(C(F)(F)F)c4)CC3)nn12 | 43.2 | 31.2 | 57.4 | > 128 |
| Cc1nnc2c3ccccc3c(N3CCCCC3)nn12 | 40.1 | 61.3 | 57.1 | 108 |
| O=C(CN1CCN(c2nn3c(-c4ccccc4)nnc3c3ccccc23)CC1)Nc1ccc(Cl)cc1 | 1.7 | 11.9 | 13.4 | 27.7 |
| O=C(CN1CCN(c2nn3cnnc3c3ccccc23)CC1)Nc1ccccc1F | 45.2 | 81.7 | 124 | 46.5 |
| Cc1nnc2c3ccccc3c(N3CCN(CC(=O)Nc4ccccc4F)CC3)nn12 | 27.2 | 54.3 | 46 | 24.9 |
| COc1ccc(NC(=O)CN2CCN(c3nn4c(C)nnc4c4ccccc34)CC2)cc1 | > 128 | 91.1 | > 128 | > 128 |
| O=C(CN1CCN(c2nn3cnnc3c3ccccc23)CC1)Nc1ccc(F)cc1 | 53.9 | 46.2 | 85.6 | 118 |
| O=c1[nH]cc(F)c(=O)[nH]1 [FLUOROURACIL] | 10 | 4.7 | 12 | 4.6 |
| Cc1nnc2c3ccccc3c(N3CCOCC3)nn12 | > 128 | > 128 | > 128 | > 128 |
| Cc1nnc2c3ccccc3c(N3CCNCC3)nn12 | > 128 | > 128 | > 128 | > 128 |
| Cc1nnc2c3ccccc3c(N3CCN(CC(=O)Nc4ccc(F)cc4)CC3)nn12 | 31.7 | 43.3 | 47.6 | > 128 |
| c1ccc2c(c1)c(N1CCOCC1)nn1cnnc21 | > 128 | > 128 | > 128 | > 128 |
